Consider one molecule from ChEMBL document CHEMBL4376902, “CN128: A New Orally Active Hydroxypyridinone Iron Chelator” (J Med Chem, 2020).

Series [1] can be described thus: Apparent clearance in Sprague-Dawley rat at 150 umol/kg, po measured up to 1440 mins by LC/MS/MS analysis. Type of series: ADME, organism-based. To be noted: in vivo, read-out: CL(app) (converted).
Series [2] has as its system Mus musculus. Description: Toxicity in mouse assessed as reduction in lymphocytes counts at 200 mg/kg, po dosed once daily for 2 months as 5 days per week schedule. Conditions: in vivo, 120 h.
Series [3] can be described thus: Binding affinity to Zn2+ ion assessed as affinity constant by spectrophotometric titration method.
The nature of series [4]: Apparent volume of distribution in Sprague-Dawley rat at 75 umol/kg, po measured up to 1440 mins by LC/MS/MS analysis. The format is ADME, organism-based. To be noted: in vivo, 24 h.
Series [5] is described as follows: AUC (0 to infinity) in Sprague-Dawley rat at 150 umol/kg, po measured up to 1440 mins by LC/MS/MS analysis. The format is ADME, organism-based. On the set-up: dose 150 umol/kg, route oral, time infinity. To be noted: in vivo, 24 h.
Series [6] can be described thus: Apparent clearance in Sprague-Dawley rat at 300 umol/kg, po measured up to 1440 mins by LC/MS/MS analysis. Type of series: ADME, organism-based. To be noted: in vivo, read-out: CL(app) (converted).
Series [7] in a line: Drug metabolism in rat liver microsomes assessed as glucuronidation incubated for 1 hr relative to deferiprone. The format is ADME, Microsome. A digest of the protocol: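 Compound incubated 1 h with rat or human liver microsomes, n = 4, mean ± SD. Glucuronide formed given as percentage of total chelator added. Oxidative metabolism assessed separately.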
A general note: Liver microsomes are vesicles of endoplasmic reticulum, rich in cytochrome P450 enzymes.

Series [8] in a line: Binding affinity to Al3+ ion assessed as affinity constant by spectrophotometric titration method.
A short description of series [9]: Binding affinity to Ni2+ ion assessed as affinity constant by spectrophotometric titration method. A digest of the protocol: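 Automated spectrophotometric titration with 0.1 M KOH in 0.1 pH steps, 3 min equilibration per step, 50 mm cuvette, iron complexes at ca. 40 µM. Titrated in competition with metal hydrolysis species up to pH 12.0. Hydrolysis constants taken from critical compilations. Iron spectra fitted over 400–700 nm.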

A short description of series [10]: AUC (0 to infinity) in Sprague-Dawley rat at 300 umol/kg, po measured up to 1440 mins by LC/MS/MS analysis. Type of series: ADME, organism-based. On the set-up: dose 300 umol/kg, time infinity, route oral. Conditions: in vivo, 24 h.
The nature of series [11]: Apparent clearance in Sprague-Dawley rat at 75 umol/kg, po measured up to 1440 mins by LC/MS/MS analysis. The format is ADME, organism-based. Conditions: in vivo, read-out: CL(app) (converted).
For series [12], the system named is Rattus norvegicus. Description: Iron scavenging activity in 59Fe-ferritin-loaded rat assessed as iron mobilization level at 150 umol/kg, po dosed 1 hr after 59Fe-ferritin injection and measured 24 hrs after 59Fe-ferritin injection by gamma counting method relative to control. Type of series: functional, organism-based. A digest of the protocol: (§1)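 Male SD rats, 300 g, fasted overnight, given about 1 μC 59Fe-ferritin i.v. under isoflurane. Chelator gavaged 1 h later, then rats housed in metabolic cages; food returned 1 h after dosing. Killed 24 h after 59Fe-ferritin. Urine, faeces, liver and gut gamma-counted. 8 rats per condition.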

Series [13] in a line: Oral bioavailability in Sprague-Dawley rat at 75 umol/k measured up to 1440 mins by LC/MS/MS analysis. Type of series: ADME, organism-based. Conditions: in vivo, 75 umol/kg. A digest of the protocol: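 Sprague-Dawley rats (200-250 g, half male, half female, n = 8 per route), fasted about 12 h. Dosed i.v. via tail vein at 75 μmol/kg or orally at 75-600 μmol/kg. Heparinised blood taken 0-1440 min; plasma protein-precipitated with acetonitrile and assayed by LC/MS/MS; bioavailability from oral vs i.v. exposure.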

Series [14] can be described thus: Binding affinity to Mg2+ ion assessed as pM value by spectrophotometric titration method.
Series [15] can be described thus: Toxicity in Sprague-Dawley rat assessed as induction of histopathological changes in pancreas at 25 to 116 mg/kg, po dosed daily for 4 weeks during chronic 4 week toxicity test. Type of series: organism-based. Conditions: in vivo, 672 h.
Series [16] concerns Rattus norvegicus. Description: Iron scavenging activity in 59Fe-ferritin-loaded rat assessed as iron mobilization level at 450 umol/kg, po dosed 1 hr after 59Fe-ferritin injection and measured 24 hrs after 59Fe-ferritin injection by gamma counting method relative to control. Type of series: functional. A digest of the protocol: as §1
The test system of series [17] is Mus musculus. Description: Toxicity in mouse assessed as reduction in neutrophils counts at 200 mg/kg, po dosed once daily for 2 months as 5 days per week schedule. Conditions: in vivo, 120 h.
The target in series [18] is T1, Cytochrome P450 1A2 (Homo sapiens, UniProt P05177).
T1 sequence (P05177 whole entry): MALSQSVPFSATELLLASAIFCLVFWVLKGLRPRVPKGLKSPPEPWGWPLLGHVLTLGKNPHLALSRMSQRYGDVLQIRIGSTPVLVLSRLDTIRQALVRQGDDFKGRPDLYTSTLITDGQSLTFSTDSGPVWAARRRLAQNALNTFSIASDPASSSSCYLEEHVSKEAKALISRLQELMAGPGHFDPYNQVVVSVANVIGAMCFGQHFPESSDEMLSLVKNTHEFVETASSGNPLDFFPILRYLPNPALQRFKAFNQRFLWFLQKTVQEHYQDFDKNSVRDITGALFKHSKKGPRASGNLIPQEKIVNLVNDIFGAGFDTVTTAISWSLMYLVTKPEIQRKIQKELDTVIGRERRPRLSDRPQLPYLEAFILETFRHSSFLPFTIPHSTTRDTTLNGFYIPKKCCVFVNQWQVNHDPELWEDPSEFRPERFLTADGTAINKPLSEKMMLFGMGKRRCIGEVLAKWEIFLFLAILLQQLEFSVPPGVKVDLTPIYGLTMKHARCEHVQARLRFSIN
Description: Inhibition of CYP1A2 in human liver microsomes. The format is ADME.

A short description of series [19]: Drug metabolism in rat bile assessed as (2S,3S,4S,5R,6R)-3,4,5-trihydroxy-6-[(2R)-2-(3-hydroxy-2-methyl-4-oxo-1-pyridyl)-3-phenylpropoxy]tetrahydropyran-2-carboxylic acid/(2S,3S,4S,5R,6S)-6-[[1-[(1R)-1-benzyl-2-hydroxyethyl]-2-methyl-4-oxo-3-pyridyl]oxy]-3,4,5-trihydroxy-tetrahydropyran-2-carboxylic acid ratio formation at 150 umol/kg, po measured over 8 hrs by LC/TOF/MS/MS analysis. Type of series: ADME, organism-based. To be noted: in vivo. A digest of the protocol: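 Bile collected from rats after an oral dose of 150 μmol/kg. Metabolites characterised by β-glucuronidase hydrolysis and LC-TOFMS/MS. M2/M1 ratio followed over 8 h.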

SMILES strings stand for the structures. The source made the active and inactive calls. The rule behind the calls is not given here. A value given as a limit tells only on which side of the number the result lay.

`Cc1c(O)c(O)cc[n+]1[C@@H](CO)Cc1ccccc1.[Cl-]`: the CL/F was 19 mL/min/kg in [1], 15.3 mL/min/kg in series [6] and 21.2 mL/min/kg in series [11]. Further, the Activity result in series [2] is given as “Non-Toxic”; in series [15], “Toxic”; in [16], 24.8%; in series [17], “Non-Toxic”. Further, the K worked out at 6.15 pM in [3] and 13 pM in series [8]. Further, the log K turned out to be 7.05 in series [3], 12.2 in series [8] and 6.92 in [9]. In [4], the Vz is 7.6 L/kg. Further, the results for the exposure (AUC) in [5] and in [10] were 37700 ng·h/mL and 89800 ng·h/mL, respectively. Moreover, in series [7], the Drug metabolism result is reported as “Metabolite_Detected”. Further, the outcome in series [12] was Active. For the same molecule, the bioavailability in [13] was 82.6%. Besides, in series [14], the pM worked out at 7.59. In series [18], this molecule came in with a concentration for half-maximal inhibition (IC50) of more than 200 µM. Further, the Ratio in series [19] fell in the range of 2.3 to 6.9.

In general, AUC refers to concentration integrated over time. The low end stands for low exposure, the high end for high exposure. For orientation: bioavailability means the share of a dose that reaches the circulation, judged against a reference dose that is usually intravenous. A high value points to good availability. Usually IC50 stands for the concentration needed to halve the response being measured. A lower IC50 goes with greater potency in that assay.
